Screens deposited in PubChem BioAssay by Johns Hopkins Ion Channel Center.
The list is not random: actives were taken first. Their share in the collection is about 3.1%.
KCNK3 inh = human KCNK3 channel inhibition, primary screen | O14649 | CHO-KCNK3 thallium flux, FluxOR fluorescence; hits give low values | B-score at 10 µM | hit rate 0.84% among 340,000 | AID 602410;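 active means B-score under library mean minus 4 SD, starting fluorescence ratio at most library mean plus 5 SD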;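 further: more negative B-score means stronger inhibition of thallium flux through KCNK3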
KCNQ1 act = potentiators or activators of human KCNQ1 potassium channel. P51787. B-score at 10 µM. hit rate 0.35% among 310,000. CHO-K1 KCNQ1, thallium flux FluxOR fluorescence; hits give high values;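 active means fluorescence ratio B-score, a plate-corrected score, at least three library SD, with initial intensity B-score within 5 SD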
Target sequence (P51787 whole entry, looked up): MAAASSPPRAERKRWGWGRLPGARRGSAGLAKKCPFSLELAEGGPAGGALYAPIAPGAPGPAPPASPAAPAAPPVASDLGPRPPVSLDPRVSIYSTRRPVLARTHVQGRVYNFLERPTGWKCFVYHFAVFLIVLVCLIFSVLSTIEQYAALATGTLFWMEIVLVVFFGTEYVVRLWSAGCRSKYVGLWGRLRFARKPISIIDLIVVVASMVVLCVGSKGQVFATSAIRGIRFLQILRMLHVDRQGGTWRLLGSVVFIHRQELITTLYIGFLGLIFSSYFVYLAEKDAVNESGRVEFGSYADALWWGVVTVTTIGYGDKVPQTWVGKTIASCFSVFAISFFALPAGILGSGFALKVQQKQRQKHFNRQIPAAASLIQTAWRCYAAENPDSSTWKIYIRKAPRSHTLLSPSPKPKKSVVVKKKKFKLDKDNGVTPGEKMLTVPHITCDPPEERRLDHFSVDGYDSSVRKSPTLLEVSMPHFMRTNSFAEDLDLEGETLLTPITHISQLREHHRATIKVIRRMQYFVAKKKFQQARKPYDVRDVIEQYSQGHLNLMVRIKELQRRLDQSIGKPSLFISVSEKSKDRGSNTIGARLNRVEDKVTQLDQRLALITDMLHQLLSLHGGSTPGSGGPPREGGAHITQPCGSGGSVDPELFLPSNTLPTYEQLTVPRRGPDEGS
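Material: CHO-K1 cells stably expressing KCNQ1. Medium: assay buffer for compound exposure, DMSO matched across wells. Reagent: K+/Tl+ depolarizing stimulus. Compound dosing: single-concentration screen. Times: 37 °C overnight plating, 90-min dark dye load, 20-min compound pretreatment. Technique: FluxOR Tl+ flux fluorescence.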
hERG rescue = compounds protecting human hERG from proarrhythmic drug block | CHO-hERG, FluxOR thallium flux, dofetilide IC70 present | hit rate 0.51% among 310,000 | Q12809 | activation (rescue from dofetilide block), less the hit threshold, % at 10 µM;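 active means activation above the mean of controls blocked by dofetilide plus 5 SD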;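 further: thallium influx through hERG after potassium depolarization seen as dye fluorescence rise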
KCNQ1 inh = blocks the human KCNQ1 potassium channel | P51787 | CHO-K1 KCNQ1, FluxOR thallium flux fluorescence; hits give high values | B-score at 10 µM | hit rate 1.3% among 310,000 | AID 2642;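 active means compounds whose thallium flux B-score, printed positive for inhibition, exceeds three library SD while starting fluorescence stays within three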;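 further: channel opened by potassium depolarization with thallium stimulus after 20 min compound exposure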
KCNK9 inh = inhibitors of human KCNK9 two-pore domain potassium channel. Q9NPC2. HEK293 KCNK9, FluxOR thallium flux fluorescence; hits give low values. B-score at 10 µM. hit rate 1.2% among 310,000;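 active means ratio B-score over 3 SD below the library mean, with starting fluorescence within 5 SD of its mean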;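 further: negative B-score means less thallium flux so channel inhibition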
KCNQ1 block val = confirmation of human KCNQ1 potassium channel inhibitors; shares compounds with KCNQ1 inh; KCNQ1 cell line, FluxOR thallium flux fluorescence; inhibition, % at 10 µM; hit rate 93% among 1,600;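 active means primary screen active, with duplicate mean exceeding buffer control mean plus 3 SD of buffer wells, cut at about 28% in these data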;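 further: 0% = buffer control ratio and 100% = XE991 inhibitor control ratio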
CHO Tl flux = counter-screen for KCNQ1 inhibitors: effect in parental CHO cells; shares compounds with KCNQ1 inh; fluorescence ratio (Tl flux) at 10 µM; AID 588366; parental CHO-K1, FluxOR thallium flux fluorescence ratio; hits give low values; zero means no signal rise above baseline; hit rate 21% among 1,600;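 active means mean of duplicate thallium-flux fluorescence ratios in parental host cells more than 5 SD below the buffer control mean, cut at about 0.38 in these data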;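 further: ratio is peak minus minimum fluorescence divided by baseline fluorescence; actives read low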
KCNQ1 ephys val = human KCNQ1 inhibition validated by electrophysiology | shares compounds with KCNQ1 inh | hit rate 20% among 490 | AID 624120 | calls only at 10 µM | KCNQ1-CHO cells, automated patch clamp current;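 active means KCNQ1 current drop exceeding 3 SD of negative control wells, seen in both duplicate runs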;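 further: steady state current during a 2 s step from -80 to +40 mV; negative values mean current inhibition and positive values mean potentiation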
KCNQ2 spec = rat KCNQ2 inhibition in KCNQ1 inhibitor specificity screen | hit rate 71% among 1,600 | shares compounds with KCNQ1 inh | AID 651746 | inhibition, % at 10 µM | KCNQ2 cells, FluxOR thallium flux fluorescence;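 active means mean percent inhibition of the KCNQ2 thallium signal more than 5 SD above the buffer-only control wells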;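 further: KCNQ2 expressed in CHO cells; 0% = buffer control wells and 100% = XE-991 inhibitor control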
KCNQ1 KCNE1 spec = human KCNQ1/KCNE1 inhibition in KCNQ1 specificity screen; shares compounds with KCNQ1 inh; KCNQ1/KCNE1 cells, FluxOR thallium flux fluorescence; inhibition, % at 10 µM; hit rate 77% among 1,600; AID 652147;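 active means mean percent inhibition of duplicate wells above the buffer-only control mean plus 3 SD of those controls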;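 further: 0% = buffer only wells and 100% = XE-991 inhibitor control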
* = called active by the depositor.

CC(NC(=O)Nc1nnc(C(F)(F)F)s1)(C(F)(F)F)C(F)(F)F was read as KCNK3 inh inactive, KCNQ1 act inactive, hERG rescue -45, KCNQ1 inh 7*, KCNK9 inh inactive, KCNQ1 block val 0, CHO Tl flux 0.53, KCNQ2 spec inactive and KCNQ1 KCNE1 spec inactive.
Cc1ccc(NC(=O)CCSc2nnc(Cc3ccccc3)o2)cc1 was read as KCNK3 inh inactive, KCNQ1 act inactive, hERG rescue 3, KCNQ1 inh inactive and KCNK9 inh inactive.
Screening COc1ccccc1N1CCN(C2CCCN(S(=O)(=O)c3ccc(C)cc3)C2)CC1 (configuration not stated) returned KCNK3 inh inactive, KCNQ1 act inactive, hERG rescue -13, KCNQ1 inh inactive and KCNK9 inh inactive.
For CCOC(=O)c1cnc2ccc(OCC)cc2c1N1CCN(c2ccccc2OC)CC1 the results were KCNK3 inh inactive, KCNQ1 act inactive, hERG rescue -16, KCNQ1 inh 11*, KCNK9 inh inactive, KCNQ1 block val 130*, CHO Tl flux 0.33*, KCNQ2 spec 141%* and KCNQ1 KCNE1 spec 182%*.
`Cc1ccc(S(=O)(=O)N(C)C)cc1-n1c(SCC(=O)Nc2ccccc2)nc2ccccc2c1=O` gave KCNK3 inh inactive, KCNQ1 act inactive, hERG rescue -12, KCNQ1 inh inactive and KCNK9 inh -7.9*.
CC(C)(C)CC(=O)Nc1nnc(C(F)(F)F)s1 was read as KCNK3 inh inactive, KCNQ1 act inactive, hERG rescue -7, KCNQ1 inh inactive and KCNK9 inh inactive.
CCn1cc(C(=O)NCC(OC)OC)c(=O)c2cc(S(=O)(=O)N3CCCC3)ccc21 was read as KCNK3 inh inactive, KCNQ1 act inactive, hERG rescue -3, KCNQ1 inh inactive and KCNK9 inh inactive.
`S=C(Nc1ccc(Oc2ccccc2)cc1)NC1CCCC1` gave KCNK3 inh inactive, KCNQ1 act inactive, hERG rescue -5, KCNQ1 inh inactive and KCNK9 inh inactive.
`O=C(NCCCl)Nc1cccnc1Cl` gave KCNK3 inh inactive, KCNQ1 act inactive, hERG rescue -1, KCNQ1 inh inactive and KCNK9 inh inactive.
Screening CCCCC1(CO)C(=O)N(c2ccccc2)N(c2ccccc2)C1=O returned KCNK3 inh inactive, KCNQ1 act inactive, hERG rescue -5, KCNQ1 inh inactive and KCNK9 inh inactive.
For COc1ccc(C2C3=C(Nc4ncnn42)c2ccccc2CCC3)cc1 (configuration not stated) the results were KCNK3 inh inactive, KCNQ1 act inactive, hERG rescue 2, KCNQ1 inh inactive and KCNK9 inh inactive.
Screening CCn1cc(CNC(=O)c2cccc([N+](=O)[O-])c2)c(C)n1 returned KCNK3 inh inactive, KCNQ1 act inactive, hERG rescue -5, KCNQ1 inh inactive and KCNK9 inh inactive.
For COc1ccc(C(C)=O)cc1CSc1nncn1C the results were KCNK3 inh inactive, KCNQ1 act inactive, hERG rescue -4, KCNQ1 inh 8*, KCNK9 inh inactive, KCNQ1 block val 64*, CHO Tl flux 0.43, KCNQ2 spec 60%* and KCNQ1 KCNE1 spec 35%*.
O=c1c2sc3nc(N4CCOCC4)c4c(c3c2ncn1CCc1ccccc1)CCCC4 was read as KCNK3 inh inactive, KCNQ1 act inactive, hERG rescue -10, KCNQ1 inh 9*, KCNK9 inh inactive, KCNQ1 block val 102*, CHO Tl flux 0.44, KCNQ1 ephys val inactive, KCNQ2 spec 92%* and KCNQ1 KCNE1 spec 103%*.
`O=C(NCCSc1ccccc1)c1ccc(Br)cc1` gave KCNK3 inh inactive, KCNQ1 act inactive, hERG rescue -5, KCNQ1 inh inactive and KCNK9 inh inactive.
Cc1cccc(NC(=O)C(C)C(=O)c2ccccc2)c1 (configuration not stated) was read as KCNK3 inh inactive, KCNQ1 act inactive, hERG rescue -8, KCNQ1 inh inactive and KCNK9 inh inactive.
Screening CCOc1ccc(C2CC(c3cccc(OC)c3OC)n3nnnc3N2)cc1Cl (configuration not stated) returned KCNK3 inh inactive, KCNQ1 act inactive, hERG rescue -7, KCNQ1 inh 7*, KCNK9 inh inactive, KCNQ1 block val 0, CHO Tl flux 0.52, KCNQ2 spec 59%* and KCNQ1 KCNE1 spec inactive.
For Cc1cc(C)nc(NC(=O)c2ccc(COc3ccccc3Cl)cc2)c1 the results were KCNK3 inh inactive, KCNQ1 act inactive, hERG rescue -6, KCNQ1 inh 8*, KCNK9 inh inactive, KCNQ1 block val 103*, CHO Tl flux 0.45, KCNQ1 ephys val inactive, KCNQ2 spec 106%* and KCNQ1 KCNE1 spec 123%*.
`O=C(c1cc(-c2ccco2)on1)N1CCN(C(c2ccccc2)c2ccccc2)CC1` gave KCNK3 inh inactive, KCNQ1 act inactive, hERG rescue -9, KCNQ1 inh 8*, KCNK9 inh inactive, KCNQ1 block val 124*, CHO Tl flux 0.43, KCNQ2 spec 96%* and KCNQ1 KCNE1 spec 142%*.
Screening N#Cc1cc2c(nc1SCC1COc3ccccc3O1)CCC2 (configuration not stated) returned KCNK3 inh inactive, KCNQ1 act inactive, hERG rescue -5, KCNQ1 inh 8*, KCNK9 inh inactive, KCNQ1 block val 106*, CHO Tl flux 0.39, KCNQ2 spec 99%* and KCNQ1 KCNE1 spec 124%*.
Screening COc1cccc(-c2c(C(=O)N/N=C(\C)c3cccnc3)nnn2-c2nonc2N)c1 returned KCNK3 inh inactive, KCNQ1 act inactive, hERG rescue -6, KCNQ1 inh inactive and KCNK9 inh inactive.
Cc1nn(Cc2ccc(C(=O)N/N=C/c3ccncc3)o2)c(C)c1Cl was read as KCNK3 inh inactive, KCNQ1 act inactive, hERG rescue -12, KCNQ1 inh inactive and KCNK9 inh inactive.
For COc1ccc(CC(=O)Nc2nc(C)cs2)cc1S(=O)(=O)N1CCOCC1 the results were KCNK3 inh inactive.
